Results taken from ChEMBL document CHEMBL3865824, “New (E)-1-alkyl-1H-benzo[d]imidazol-2-yl)methylene)indolin-2-ones: Synthesis, in vitro cytotoxicity evaluation and apoptosis inducing studies” (Eur J Med Chem, 2016).
Calls of active or inactive are those of the source. The rule behind the calls is not given here.

Assays:
MDA-MB-231 [1] = assay: Induction of apoptosis in human MDA-MB-231 cells assessed as loss of mitochondrial membrane potential at 4 uM after 24 hrs by rhodamine-123 -based spectrofluorometric analysis relative to control; assay type: functional
How it was run: (§1)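 MDA-MB-231 cells were plated at 5×10^5 cells/mL in 6-well plates, left to adhere overnight, then treated 24 h at 1, 2 and 4 μM. Cells were trypsinized, washed in PBS and loaded with rhodamine-123 (10 μg/mL) in PBS for 30 min at room temperature. After two PBS washes, fluorescence was read by spectrofluorometer (ex 480/em 530 nm). Loss is expressed against control; three independent experiments in triplicate.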

[2] = Cell cycle arrest in human MDA-MB-231 cells assessed as accumulation at G0/G1 phase at 4 uM after 24 hrs by propidium iodide staining based FACS analysis (reference value: 50.4 %); assay type: functional
How it was run: (§2)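 MDA-MB-231 at 1×10^6 cells/well treated with 1, 2 or 4 µM for 24 h, with a DMSO control. Cells harvested by trypsin, washed with PBS and fixed in 70% ethanol for 30 min at 4 °C. Stained 15 min at room temperature in the dark with PI buffer containing Triton X and DNase-free RNase A. Analysed by flow cytometry; G0/G1, S and G2/M fractions quantified.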

[3] = Cytotoxicity against […] cells assessed as reduction in cell viability after 48 hrs by MTT assay; assay type: functional, cell-based; conditions: 4T1, 48 h
How it was run: (§3)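 Cells grown in DMEM or MEM with 10% FBS at 37 °C, 5% CO2. Seeded at 1×10^4 cells/well, incubated 48 h, then exposed to compound for 48 h with vehicle control. MTT (5 mg/mL stock) added for 4 h; formazan dissolved in DMSO, absorbance read at 570 nm. Preliminary screen at 50 µM. Compounds giving >50% inhibition were tested for dose-response curves; IC50 derived by linear regression of % inhibition versus concentration. Mean of three independent experiments in triplicate.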

[4] = Selectivity ratio of IC50 for human MCF10A cells to IC50 for human A549 cells; assay type: ADME, cell-based; conditions: MCF10A cells versus A549 cells, read-out: Ratio IC50
[5] = Cell cycle arrest in human MDA-MB-231 cells assessed as accumulation at G2/M phase at 2 uM after 24 hrs by propidium iodide staining based FACS analysis (reference value: 26 %); assay type: functional; how it was run: as §2
MDA-MB-231 [6] = assay: Induction of apoptosis in human MDA-MB-231 cells assessed as early apoptotic cells at 4 uM after 24 hrs by Annexin V-FITC/propidium iodide-staining based FACS analysis (reference value: 4.1 %); assay type: functional
MDA-MB-231 [7] = assay: Induction of apoptosis in human MDA-MB-231 cells assessed as viable cells at 4 uM after 24 hrs by Annexin V-FITC/propidium iodide-staining based FACS analysis (reference value: 89.5 %); assay type: functional; conditions: MDA-MB-231, 24 h, read-out: Activity
MDA-MB-231 [8] = assay: Induction of apoptosis in human MDA-MB-231 cells assessed as early apoptotic cells at 2 uM after 24 hrs by Annexin V-FITC/propidium iodide-staining based FACS analysis (reference value: 4.1 %); assay type: functional
MDA-MB-231 [9] = assay: Induction of apoptosis in human MDA-MB-231 cells assessed as formation of condensed chromatin at 1 uM after 24 hrs by AO/EB-dual staining based fluorescent microscopic analysis; assay type: functional, cell-based
How it was run: (§4)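 MDA-MB-231 plated at 1×10^6 cells/mL and treated at 1, 2 or 4 µM, with a DMSO control. Incubation time is given as 48 h in the methods and 24 h in the figure legend. AO and EB added at 10 µg/mL each. Cells viewed within 10 min by fluorescence microscopy (excitation 488 nm, emission 550 nm) at 200×.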

MDA-MB-231 [10] = assay: Induction of apoptosis in human MDA-MB-231 cells assessed as viable cells at 1 uM after 24 hrs by Annexin V-FITC/propidium iodide-staining based FACS analysis (reference value: 89.5 %); assay type: functional; conditions: MDA-MB-231, 24 h, read-out: Activity
MDA-MB-231 [11] = assay: Induction of apoptosis in human MDA-MB-231 cells assessed as loss of mitochondrial membrane potential at 2 uM after 24 hrs by rhodamine-123 -based spectrofluorometric analysis relative to control; assay type: functional; how it was run: as §1
MDA-MB-231 [12] = assay: Induction of superoxide production in human MDA-MB-231 cells after 48 hrs by mitoSOX red-probe based fluorescent microscopic analysis; assay type: functional, cell-based
How it was run: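 Cells were seeded at 1×10^5/well in 24-well plates and left to adhere overnight, then treated at different concentrations (methods: medium removed after 24 h; legend: 48 h treatment). After a PBS wash, cells were loaded with MitoSOX Red in HBSS for 15 min at 37 °C, washed three times with PBS and imaged by fluorescence microscopy against DMSO control.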

MDA-MB-231 [13] = assay: Induction of apoptosis in human MDA-MB-231 cells assessed as increase in caspase-3 expression after 24 hrs by Western blot analysis; assay type: functional, cell-based
How it was run: (§5)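 MDA-MB-231 treated at 1, 2 or 4 µM for 24 h. Whole-cell extracts prepared in RIPA buffer. Blots probed with rabbit anti-caspase-3, anti-Bcl2 and anti-β-actin (1:1000) and anti-Bax (1:500), then HRP secondaries and ECL detection. Membranes stripped and reprobed. Bands quantified by densitometry as fold change versus control. Mean ± SEM, n=3.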

MDA-MB-231 [14] = assay: Induction of apoptosis in human MDA-MB-231 cells assessed as necrotic cells at 2 uM after 24 hrs by Annexin V-FITC/propidium iodide-staining based FACS analysis (reference value: 2.8 %); assay type: functional
[15] = Cytotoxicity against human PC3 cells assessed as reduction in cell viability after 48 hrs by MTT assay; assay type: functional, cell-based; conditions: PC-3, 48 h; how it was run: as §3
[16] = Cytotoxicity against human MDA-MB-231 cells assessed as growth inhibition at 50 uM after 48 hrs by MTT assay relative to control; assay type: functional; conditions: MDA-MB-231, 48 h, read-out: GI; how it was run: as §3
[17] = Cytotoxicity against human BT549 cells assessed as reduction in cell viability after 48 hrs by MTT assay; assay type: functional, cell-based; conditions: BT-549, 48 h; how it was run: as §3
MDA-MB-231 [18] = assay: Induction of apoptosis in human MDA-MB-231 cells assessed as formation of horse-shoe shaped nuclei at 1 to 4 uM after 24 hrs by DAPI dye-based fluorescent microscopic analysis; assay type: functional, cell-based
How it was run: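 MDA-MB-231 grown at 1×10^6 cells/well in 6-well plates and treated at 1.0, 2.0 or 4.0 µM for 24 h, with untreated controls. Cells washed twice with PBS, fixed in 4% paraformaldehyde and stained with 10 µg/mL DAPI. Nuclei examined by fluorescence microscopy (excitation 359 nm, emission 461 nm) at 200×.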

MDA-MB-231 [19] = assay: Induction of apoptosis in human MDA-MB-231 cells assessed as cell membrane blebbing at 1 uM after 24 hrs by AO/EB-dual staining based fluorescent microscopic analysis; assay type: functional; how it was run: as §4
MDA-MB-231 [20] = assay: Induction of apoptosis in human MDA-MB-231 cells assessed as increase in Bax expression after 24 hrs by Western blot analysis; assay type: functional, cell-based; how it was run: as §5
[21] = Cytotoxicity against HGC cells assessed as growth inhibition at 50 uM after 48 hrs by MTT assay relative to control; assay type: functional; conditions: Homo sapiens, read-out: GI; how it was run: as §3

CC(C)n1c(/C=C2/C(=O)Nc3ccc(Br)cc32)nc2ccccc21
Activity (MDA-MB-231 [1]): 38.5%
Activity [2]: 74.7%
IC50 [3]: 5.96 µM
selectivity ratio [4]: 6.5
Activity [5]: 18.9%
Activity (MDA-MB-231 [6]): 23.4%
viability at 4 µM (MDA-MB-231 [7]): 65.3%
Activity (MDA-MB-231 [8]): 18.7%
Activity (MDA-MB-231 [9]): Active
viability at 1 µM (MDA-MB-231 [10]): 83.3%
Activity (MDA-MB-231 [11]): 32.5%
Activity (MDA-MB-231 [12]): Dose-dependent effect
Activity (MDA-MB-231 [13]): Dose-dependent effect
Activity (MDA-MB-231 [14]): 3.3%
IC50 [15]: 10.7 µM
inhibition of growth at 50 µM [16]: > 50%
IC50 [17]: 13.7 µM
Activity (MDA-MB-231 [18]): Active
Activity (MDA-MB-231 [19]): Active
Activity (MDA-MB-231 [20]): Dose-dependent effect
inhibition of growth at 50 µM [21]: > 50%
